In the library only some 1.8% were active in any assay of this set; here they are far more common.
Runt-CBFb FRET – Runt domain-CBFb interaction inhibition; Q01196+Q13951; Cerulean-Runt/Venus-CBFb FRET ratio 530/480, 1 h; inhibition, % at 20 µM; actives 0.46% (n = 220,000); AID 1496;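 active = inhibition over about 50% at 20 µM in the single-dose screen, limit read from the data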;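 note: 0% = DMSO wells and 100% = excess unlabeled CBFb competitor control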
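Reagent – Venus-CBFb binding partner, 100 nM · Assay system – Cerulean-tagged RUNX1 Runt domain (FRET donor) fusion protein · Input – 100 nM per protein · Incubation – two 1 h room-temperature incubations shielded from light · Measured by – FRET fluorescence · Medium – Tris buffer pH 7.5 with salts and BSA · Benchmarks – unlabeled CBFb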
RanGTP-Impb inh – inhibitors of RanGTP-importin-beta interaction, primary screen, biochemical, FRET, CFP-Ran, YFP-importin-beta, homogeneous; AID 2216; cell-free CFP-Ran/YFP-importin-beta FRET ratio; inhibition, % (concentration not given with the values); actives 1.1% (n = 300,000);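 active = more than half of the replicate wells show a fall in the fluorescence ratio signal beyond about 16%, limit read from the data, passing the limit was not always enough; inconclusive = exactly half of the replicate wells pass the set limit; inactive = fewer than half of replicates pass the limit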;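 note: 0% = DMSO wells and 100% = Ran loaded with GDP instead of GTP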
Runt-SMMHC FRET – blocks binding of human RUNX1 Runt domain to CBFb-SMMHC; inhibition, % at 20 µM; AID 1434; Cerulean-Runt/Venus-CBFb-SMMHC FRET ratio 530/480, 1 h; actives 0.74% (n = 220,000); Q01196+Q13951;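 active = mean inhibition across duplicate retests at 20 µM reaching about 50%, limit read from the data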;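 note: 0% = DMSO wells and 100% = wells with excess untagged CBFb-SMMHC; inhibitors lower the FRET ratio by blocking Runt binding to CBFb-SMMHC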
Rce1 inhib – blocks yeast Ras-converting enzyme | AID 2563 | calls only | yeast membranes, quenched prenylated peptide cleavage fluorescence | actives 0.27% (n = 290,000);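 active = fall in fluorescence gain of 50% or more versus controls, with final raw signal at or below 3038400; inconclusive = same 50% fall but final raw signal above 3038400; inactive = fall in fluorescence gain under 50%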;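 note: plate controls were neutral control wells for no effect and wells lacking membranes for full effect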
Target sequence (Q03530 whole entry, looked up): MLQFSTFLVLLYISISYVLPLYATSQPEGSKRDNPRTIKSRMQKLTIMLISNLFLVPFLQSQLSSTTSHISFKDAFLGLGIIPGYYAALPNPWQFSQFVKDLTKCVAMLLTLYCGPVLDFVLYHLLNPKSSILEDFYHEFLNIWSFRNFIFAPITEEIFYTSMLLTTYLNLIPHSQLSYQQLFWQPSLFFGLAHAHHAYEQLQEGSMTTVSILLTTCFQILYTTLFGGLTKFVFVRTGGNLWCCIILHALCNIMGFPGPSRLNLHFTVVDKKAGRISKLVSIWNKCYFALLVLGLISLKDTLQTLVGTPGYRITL
Platelet DG rel – platelet dense granule release activity; inhibition, %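 (compounds screened at 7.5 µM in platelet-rich plasma)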; AID 1663; human platelet-rich plasma, SFLLRN dense granule ATP release, luminescence; actives 0.22% (n = 300,000);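 active = mean replicate score, as percent of positive control, at or above 50; inconclusive = mean below 50 but at least one replicate at or above 50; inactive = mean and every replicate below 50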
* hit, by the source's call; i = inactive; ? = inconclusive; · = no result given; + = active, no number.

SMILES	Runt-CBFb FRET	RanGTP-Impb inh	Runt-SMMHC FRET	Rce1 inhib	Platelet DG rel
COc1ccccc1N1CCN(C(=O)c2ccco2)CC1	·	0	·	i	-2
CCOc1ccc2nc3cc(NCc4ccc(OC)cc4)ccc3c(N)c2c1	·	27*	·	i	3
COc1ccc(N2CCN(c3nc4c(C)cccn4c(=O)c3C=C(C#N)C#N)CC2)cc1	·	3	·	i	-4
CCCOC(=O)CCCCCCCCC(O)CN1CCCCC1 (stereo not given)	1	2	2	i	2
COc1ccc(NC2c3ccccc3C(=O)N2c2ccccn2)cc1 (stereo not given)	2	-1	0	i	-1
CCOC(=O)c1c(C)[nH]c(C)c1S(=O)(=O)N1CCN(c2cccc(C)c2)C(C)C1 (stereo not given)	·	4	·	i	-11
O=c1[nH]c(CN2CCN(c3ccccc3)CC2)nc2scc(-c3ccccc3)c12	-2	-11	-4	i	10
CCOCCCNCc1cc(Cl)cc(Cl)c1OCC	1	-2	-2	i	-1
COc1ccccc1CNS(=O)(=O)c1ccc2c(c1)CC(=O)N2C	·	-5	·	i	10
CCCCC1OC2(C)OC(=N)C1(C#N)C(C#N)(C#N)C2c1ccccc1 (stereo not given)	21	·	53	·	·
CC(OC(=O)c1ccc2ccccc2n1)C(=O)Nc1ccc(N2CCOCC2)cc1 (stereo not given)	2	-1	0	·	-3
CCN1CCc2c(sc(NC(=S)NC(=O)c3ccccc3)c2C#N)C1	12	141*	-14	i	0
c1cc2c3c(cccc3c1)C(N1CCCCCC1)=N2	-17	23*	60	i	6
COc1ccc(NC(=O)c2cccnc2C(=O)O)c(OC)c1	10	1	-15	i	10
CCOC(=O)C1=C(C)N(CCCC(=O)O)C(=O)NC1c1ccccc1OC(=O)c1cccs1 (stereo not given)	·	-1	·	+	-9
CCC(C)NCCOCCOc1ccc(Cl)cc1Br (stereo not given)	11	-5	0	i	2
COc1ccc(OC)c(NC(=O)C2CCN(C(=O)c3cccs3)CC2)c1	66*	0	2	i	-10
C=CCC(C#N)(c1ccc(OC)c(OC)c1)c1cnccn1 (stereo not given)	·	1	·	i	0
O=c1oc2cc(O)ccc2cc1-c1ccccc1	·	140*	·	i	23
Cc1ccc(O)c(N=Cc2sc3ccccc3c2Cl)c1	5	4	-2	i	-14
Cn1c(=O)c(/C=C/c2ccccc2)nc2ccccc21	26	53*	99*	i	10
Cc1[nH]c2ccccc2c1C(=O)COc1ccccc1	-2	1	2	i	3
COc1ccc(-c2cc(C(=O)N3CCN(c4ccccc4)CC3)c3ccccc3n2)cc1	0	1	-1	+	-4
CCC(C)COC(=O)C(C#N)c1nc2ccccc2nc1N1CCCCC1 (stereo not given)	2	23*	0	i	14
CCCCCCOC(=O)C(C#N)c1nc2ccccc2nc1N1CCN(C)CC1 (stereo not given)	8	23*	21	i	6
SMILES	Runt-CBFb FRET	RanGTP-Impb inh	Runt-SMMHC FRET	Rce1 inhib	Platelet DG rel
Cc1ccc(SCc2c(C(=O)N/N=C/c3ccc4c(c3)OCO4)nnn2-c2nonc2N)cc1	·	1	·	i	-17
CNC(=O)c1c(NC(=O)c2ccc(S(=O)(=O)N3CC(C)OC(C)C3)cc2)sc2c1CCN(C(C)C)C2 (stereo not given)	·	62*	·	i	22
O/C=c1\ccc2cccc3nc(C(F)(F)F)nc1c23	·	4	·	i	3
Cc1ccc(C(=O)ONc2ccc(N=O)cc2)cc1	0	2	1	i	59*
Cc1cccn2c(=O)c(/C=C(\C#N)C(=O)NC3CCS(=O)(=O)C3)c(N3CC(C)OC(C)C3)nc12 (stereo not given)	12	?	103*	i	-3
COC(=O)c1c(C(=O)OC)c2cc(C(=O)c3ccccc3)ccn2c1Cl	6	29*	27	i	5
CN1CCN(c2cc(=O)n(C3CCCCC3)c(=O)[nH]2)CC1	1	10	3	i	-5
O=C1CSC(=Nc2ccccc2[N+](=O)[O-])N1	0	?	-1	i	8
CC1OC2(C)OC(=N)C1(C#N)C(C#N)(C#N)C2c1ccccc1 (stereo not given)	30	23*	50	i	16
COc1c(OC)c2[nH]c(=O)cc3c4ccccc4n(c1=O)c23	·	157*	·	i	1
CCOc1ccccc1NC(=O)c1cc2ccccc2oc1=O	·	4	·	i	-3
CC(C)[C@H](NC(=O)OCc1ccccc1)C(=O)OCC(=O)Nc1ccc(N2CCOCC2)cc1	·	-5	·	i	-1
CC(C)NC(=O)c1ccc2c(c1)N(CC(=O)Nc1ccccc1F)C(=O)C(C)(C)O2	·	1	·	i	10
Cc1ccc(N(CC(=O)NC(C)C)C(=O)CCC(=O)Nc2nccs2)cc1C	·	-2	·	i	7
O=C(NC(=S)N1CCCCC1c1cccnc1)c1ccc(Br)cc1 (stereo not given)	·	33*	·	i	-16
COC(=O)c1nn(-c2ccc3c(c2)CCN3C(C)=O)cc1O	·	-7	-6	?	52*
CCN(CC)C(=O)CSC1=Nc2ccccc2C2=NC(c3ccccc3)C(=O)N12 (stereo not given)	2	-4	4	i	3
NNc1nc2c(-c3ccc(F)cc3)nnn2c2ccccc12	13	21*	-5	i	24
Cc1ccc(C(=O)N/N=C/C2=Cc3ccccc3OC2C)cc1 (stereo not given)	1	-4	2	i	22
CN(C)c1ccc(/C(=N\O)c2ccccc2)cc1	0	-4	-7	i	5
CC(=O)c1c(N2CCN(Cc3ccccc3)CC2)nc(=S)n(Cc2ccccc2)c1C	75*	68*	82*	i	-3
Cc1ccc(CNC(=O)C2CCC(CNc3nc(=S)[nH]c4ccccc34)CC2)cc1 (stereo not given)	-4	27*	-3	i	0
CCc1cc2c3c(c(=O)oc2cc1OC(C)C(=O)O)CCCC3 (stereo not given)	·	-1	·	i	10
COc1ccc(/C=N/NC(=O)c2cc(C(C)(C)C)[nH]n2)cc1COc1ccc(F)cc1F	-2	51*	-1	i	-7
CCOC(=O)C1CCCN(C(=O)Cn2cnc3c2c(=O)n(C)c(=O)n3C)C1 (stereo not given)	0	-5	3	i	5
Cc1nc(N)c2c(Cc3cccc4ccccc34)nn(C(C)(C)C)c2n1	·	1	·	i	4
COC(=O)Cc1[nH]nc2c1C(c1ccc(O)c(OC)c1)C(C#N)=C(N)O2 (stereo not given)	3	5	6	i	-4
CCCCc1cc(=O)oc2c(CN3CCCC3)c(O)ccc12	34	8	95*	?	4
COC(=O)C1=C(C)N=C2SC(C#N)=C(N)N2C1c1ccc(OC)cc1 (stereo not given)	-6	21*	-19	i	-4

Screens: PubChem BioAssay, several laboratories
